Calls of active or inactive are those of the source. The rule behind the calls is not given here.
How the values were obtained:
[1] = target: T1, Bifunctional epoxide hydrolase 2 (Homo sapiens) (UniProt P34913); test: Inhibition of soluble epoxide hydrolase (unknown origin) using PHOME as substrate at 100 uM measured for 1 hr by fluorescence assay relative to control
T1 sequence (whole entry): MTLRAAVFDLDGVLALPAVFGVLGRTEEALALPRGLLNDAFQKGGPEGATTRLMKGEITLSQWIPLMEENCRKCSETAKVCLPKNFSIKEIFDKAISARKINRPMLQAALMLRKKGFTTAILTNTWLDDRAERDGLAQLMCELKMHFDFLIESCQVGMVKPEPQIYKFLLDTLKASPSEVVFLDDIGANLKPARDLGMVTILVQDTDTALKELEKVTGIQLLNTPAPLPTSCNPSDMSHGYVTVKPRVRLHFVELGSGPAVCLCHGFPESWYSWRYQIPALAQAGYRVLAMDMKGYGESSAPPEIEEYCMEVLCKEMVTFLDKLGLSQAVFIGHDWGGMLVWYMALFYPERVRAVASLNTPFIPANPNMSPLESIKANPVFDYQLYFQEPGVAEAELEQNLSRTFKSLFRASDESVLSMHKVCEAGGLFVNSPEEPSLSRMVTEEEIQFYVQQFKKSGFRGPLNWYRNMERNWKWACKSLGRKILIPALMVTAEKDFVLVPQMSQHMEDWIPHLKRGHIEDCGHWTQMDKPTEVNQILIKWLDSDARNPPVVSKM
Procedure, shortened: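 sEH (31.6 ng/mL) mixed with compound in MeOH in 25 mM Bis-Tris-HCl, pH 7.0, with 0.1 mg/mL BSA; 40 μM PHOME substrate (stock added) started the reaction at 37 °C. Fluorescence read at ex 330/em 465 nm for 1 h. Activity (%) taken from the signal change between 0 and 40 min, relative to the uninhibited control. Positive control AUDA.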

[2] = target: T2, Bifunctional epoxide hydrolase 2 (Homo sapiens, UniProt P34913); test: Inhibition of soluble epoxide hydrolase (unknown origin) using PHOME as substrate measured for 1 hr by fluorescence assay
T2 sequence (P34913 whole entry): T1 sequence (whole entry)

[3] = target: T1, Bifunctional epoxide hydrolase 2 (Homo sapiens); test: Non-competitive inhibition of soluble epoxide hydrolase (unknown origin) using PHOME as substrate measured for 1 hr by Lineweaver-Burk plot analysis
[4] = target: T1, Bifunctional epoxide hydrolase 2 (Homo sapiens); test: Competitive inhibition of soluble epoxide hydrolase (unknown origin) using PHOME as substrate measured for 1 hr by Lineweaver-Burk plot analysis
[5] = target: T1, Bifunctional epoxide hydrolase 2 (Homo sapiens); test: Mixed inhibition of soluble epoxide hydrolase (unknown origin) using PHOME as substrate measured for 1 hr by Lineweaver-Burk plot analysis

Row | SMILES | inhibition [1] [%] | IC50 [2] [µM] | inhibition [3] | inhibition mode [4] | inhibition [5]
1 | C[C@H]1[C@H]2[C@@H](O[C@@]3(O)[C@@H]1OC(C)(C)[C@H]3O)[C@H](O)[C@@]1(C)[C@@H]3CC[C@H]4C(C)(C)[C@@H](O[C@@H]5OC[C@@H](O)[C@H](O)[C@H]5O)CC[C@@]45C[C@@]35CC[C@]21C | 70.2 | 4.4 |  | Active | 
2 | CC(=O)O[C@H]([C@H]1C[C@@H](C)[C@H]2[C@@](O)(O1)[C@H](O)[C@@]1(C)[C@@H]3CC[C@H]4C(C)(C)[C@@H](O[C@@H]5OC[C@@H](O)[C@H](O)[C@H]5O)CC[C@@]45C[C@@]35CC[C@]21C)C(C)(C)O | 66.1 | 0.4 |  | Active | 
3 | COC(C)(C)[C@H]1O[C@@]23O[C@@H]1C[C@@H](C)[C@@H]2[C@@]1(C)CC[C@@]24C[C@@]25CC[C@H](O[C@@H]2OC[C@@H](O)[C@H](O)[C@H]2O)C(C)(C)[C@@H]5CC=C4[C@]1(C)[C@H]3O | 75.6 | 0.4 |  | Active | 
4 | CC(=O)OC(C)(C)[C@H]1O[C@@]23O[C@@H]1C[C@@H](C)[C@@H]2[C@@]1(C)CC[C@@]24C[C@@]25CC[C@H](O[C@@H]2OC[C@@H](O)[C@H](O)[C@H]2O)C(C)(C)[C@@H]5CC=C4[C@]1(C)[C@H]3O | 76.7 | 24 |  | Active | 
5 | C[C@@H]1C[C@]23OCC(C)(O)[C@H]2O[C@@]2(O3)[C@H]1[C@@]1(C)CC[C@@]34C[C@@]35CC[C@H](O[C@@H]3OC[C@@H](O)[C@H](O)[C@H]3O)C(C)(C)[C@@H]5CC=C4[C@]1(C)[C@H]2O (some centres undefined) | 63.2 | 14.6 |  |  | Active
6 | CC(=O)O[C@H]1[C@H](O[C@H]2CC[C@]34C[C@]35CC[C@]3(C)[C@H]6[C@H](C)C[C@H]7O[C@@]6(O[C@H]7C(C)(C)O)[C@H](O)[C@@]3(C)C5=CC[C@H]4C2(C)C)OC[C@@H](O)[C@@H]1O | 64.9 | 60.9 |  |  | 

Continued by falling IC50 [2], values first:

Row | inhibition [1] [%] | IC50 [2] [µM] | inhibition [3] | inhibition mode [4] | inhibition [5] | SMILES
7 | 61.9 | 18.5 | Active |  |  | C[C@@H]1C[C@H]2O[C@]3(O[C@H]2C(C)(C)O)[C@H]1[C@@]1(C)[C@H](O)C[C@@]24C[C@@]25CC[C@H](O[C@@H]2OC[C@@H](O)[C@H](O)[C@H]2O)C(C)(C)[C@@H]5CC=C4[C@]1(C)[C@H]3O
8 | 84.8 | 10.7 |  | Active |  | C[C@@H]1C[C@H]([C@@H](O)C(C)(C)O)O[C@]2(O)[C@H]1[C@@]1(C)CC[C@@]34C[C@@]35CC[C@H](O[C@@H]3OC[C@@H](O)[C@H](O)[C@H]3O)C(C)(C)[C@@H]5CC=C4[C@]1(C)[C@H]2O
9 | 69.6 | 8.6 | Active |  |  | C[C@@H]1CC(=O)[C@H](O)[C@]2(O)[C@H]1[C@@]1(C)CC[C@@]34C[C@@]35CC[C@H](O[C@@H]3OC[C@@H](O)[C@H](O)[C@H]3O)C(C)(C)[C@@H]5CC=C4[C@]1(C)[C@H]2O
10 | 72.4 | 5.2 | Active |  |  | CC(=O)O[C@H](C[C@@H](C)[C@H]1C(=O)[C@H](O)[C@@]2(C)C3=CC[C@H]4C(C)(C)[C@@H](O[C@@H]5OC[C@@H](O)[C@H](O)[C@H]5O)CC[C@@]45C[C@@]35CC[C@]12C)[C@@H](O)C(C)(C)O

Reference: ChEMBL document CHEMBL4190200, “Inhibition Potential of Cycloartane-Type Glycosides from the Roots of Cimicifuga dahurica against Soluble Epoxide Hydrolase” (J Nat Prod, 2017)
